RAM inhibit: inhibitors of the yeast RAM network; S. cerevisiae dse1pr::URA3 reporter, 5-FOA growth OD615, 2 d; analog-sensitive cbk1-as2 kinase mutant strain; 190,000 compounds, 1.8% hits; inhibition, % at 50 µM;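 active means inhibition above a set limit, 3 SD over mean compound inhibition, cut at about 8.4% in these data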;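 further: 0% = DMSO-only wells with no growth and 100% = 10 µM 1-NA-PP1 full growth; inhibition rescues growth on 5-FOA so higher OD means more RAM inhibition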
Yeast growth inh: yeast BB579 growth reduction in restrictive medium | S. cerevisiae BB579 growth, OD615, 48 h | inhibition, % at 10 µM | 140,000 compounds, 0.51% hits | AID 804;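 active means inhibition above a set limit, 3 SD over the mean compound inhibition, cut at about 44% in these data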
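controls = amphotericin B 10 µg/mL, positive | assay system = DeaD yeast strain BB579 | schedule = 48 h compound exposure at 30 °C after 4 h preincubation | detection = OD615 turbidity measurement | medium = restrictive CSMM-D medium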
sdo1 growth: compounds rescuing growth of sdo1-depleted yeast, bone marrow failure model. S. cerevisiae sdo1-depleted JHY4D growth rescue, OD600 30 h; hits give high values; pdr5 snq2 efflux-pump mutant strain. z-score at 10 µM. 140,000 compounds, 0.21% hits. AID 817;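 active means z-score above 3 at both the 24 hr and the 30 hr optical density reads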;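 further: z-score against mean and SD of all compound wells on the same plate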
Yeast lifespan up: extends the lifespan of yeast | S. cerevisiae growth with nicotinamide, OD615; deaD strain in restrictive glucose medium | AID 775 | 130,000 compounds, 0.68% hits | inhibition of the nicotinamide effect, % at 10 µM;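 active means inhibition above a set limit, placed 3 SD over the median of all compounds, cut at about 26% in these data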;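 further: 0% = nicotinamide-treated wells and 100% = cells grown without nicotinamide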
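Test system: DeaD-strain S. cerevisiae / Buffer or medium: restrictive glucose medium / Also added: nicotinamide 1.5 mM / Doses: one concentration, 10 µM, DMSO 0.25% / Schedule: 48 h at 30 °C / Signal: OD615 measurement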
SDO1 rescue DR: SDO1-depleted yeast growth rescue confirmation. OD recovery (no concentration beside the values). shares compounds with sdo1 growth. S. cerevisiae JHY4D (SDO1-depleted) growth rescue, OD600, 30 h; hits give high values; efflux-deficient strain, SNQ2 and PDR5 mutated. 440 compounds, 44% hits;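 active means yeast growth recovered at 30 hours, either rising with dose fitted slope above 0.001 or with average optical density gain above 0.07, some results past the limit were not filed as active; inactive means growth falling with dose or no effect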;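 further: gain in OD600 from 0 h to 30 h averaged across all seven doses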
An asterisk follows results filed as active. Only some compounds are listed: those with a hit (about 2.7% of all), similar ones and a draw of the others.

What do the screens show for `NNc1ccc2c(C(F)(F)F)cc(C(F)(F)F)nc2n1`?
RAM inhibit: 0

Results for CN1CC=C2C(C#N)=C(N)C(C#N)(C#N)[C@H](c3ccoc3)[C@H]2C1 ?
RAM inhibit: 2; Yeast growth inh: -41; sdo1 growth: 3.4*; Yeast lifespan up: -8; SDO1 rescue DR: 0.05

What do the screens show for `CCOCCOC(=O)C(C)Oc1ccc(Oc2ncc(Cl)cc2Cl)cc1` (stereo not drawn)?
RAM inhibit: 0; Yeast growth inh: -8; sdo1 growth: 6.9*; Yeast lifespan up: 0; SDO1 rescue DR: 0.11*

How did CCCc1nnc(SCC(=O)N2CCCC2)n1CC1CCCO1 (stereo not drawn) do in these assays?
RAM inhibit: 1; Yeast growth inh: -46; sdo1 growth: 3.2*; Yeast lifespan up: -7; SDO1 rescue DR: 0.053

What do the screens show for `CSc1ccccc1NC(=O)c1cc2ncc(Br)cn2n1`?
RAM inhibit: 6

What do the screens show for `CCC(=O)NC1(C(F)(F)F)C(=O)Nc2c1c(=O)[nH]c(=O)n2Cc1ccco1` (stereo not drawn)?
RAM inhibit: 3; Yeast growth inh: -5; sdo1 growth: 15*; Yeast lifespan up: -9; SDO1 rescue DR: 0.077

How did COc1ccccc1NC(=O)COC(=O)c1ccccc1OCC(=O)Nc1ccc(SC(F)F)cc1 do in these assays?
RAM inhibit: 3; Yeast growth inh: -66; sdo1 growth: 1.3; Yeast lifespan up: -2; SDO1 rescue DR: 0.073*

How did Cc1nn(-c2ccccc2)c(C)c1NC(=O)c1cccs1 do in these assays?
RAM inhibit: 1; Yeast growth inh: -3; sdo1 growth: 3.3*; Yeast lifespan up: -8; SDO1 rescue DR: 0.065*

What do the screens show for `COc1ccc(CCNC(=O)CC(NS(=O)(=O)c2ccc(NC(C)=O)cc2)C(C)C)cc1OC` (stereo not drawn)?
RAM inhibit: 1; Yeast growth inh: -37; sdo1 growth: 2.3; Yeast lifespan up: -5; SDO1 rescue DR: 0.084

What do the screens show for `CCOc1cc(/C=C/c2cc(C(=O)O)c3ccccc3n2)ccc1OC`?
RAM inhibit: 2; Yeast growth inh: -36; sdo1 growth: 1.2; Yeast lifespan up: -3

What do the screens show for `Cc1cc(C)c(NC(=S)N2CCC(N(C)CC3CCCO3)CC2)c(C)c1` (stereo not drawn)?
RAM inhibit: 1; Yeast growth inh: -6; sdo1 growth: 3.6*; Yeast lifespan up: -4; SDO1 rescue DR: 0.096*

What do the screens show for `COc1ccccc1/C=C/C(=O)NCc1cccnc1`?
RAM inhibit: 0

What do the screens show for `Cc1nn(-c2ccccc2)c2c1C(c1ccc(O)c(O)c1)N1C(=N2)C(Nc2ccccc2)=Nc2ccccc21` (stereo not drawn)?
RAM inhibit: 0; Yeast growth inh: -39; sdo1 growth: -1.4; Yeast lifespan up: -6

What do the screens show for `CCc1nc2cc(C)nn2c2nc3ccccc3n12`?
RAM inhibit: 1; Yeast growth inh: 10; sdo1 growth: 0.86; Yeast lifespan up: -21

What do the screens show for `N#C/C(=N\Nc1cccc2ccccc12)c1nnc2n1CCCCC2`?
RAM inhibit: 4; Yeast growth inh: -8; sdo1 growth: -0.39; Yeast lifespan up: -2

What do the screens show for `COc1ccc(-c2nnc(SCC(=O)Nc3ccccc3OC)o2)cc1`?
RAM inhibit: 2; Yeast growth inh: 5; sdo1 growth: 7.5*; SDO1 rescue DR: 0.1*

How did Cc1cnc(C(=O)OCC(=O)N2c3ccccc3NC(=O)C2(C)C)cn1 do in these assays?
RAM inhibit: -1; Yeast growth inh: -5; sdo1 growth: 1.1; Yeast lifespan up: -4

Results for CC(C)(C)c1cc(C(=O)N/N=C/c2ccco2)n[nH]1 ?
RAM inhibit: 2; Yeast growth inh: -24; sdo1 growth: 9.9*; Yeast lifespan up: 0; SDO1 rescue DR: 0.071*

What do the screens show for `CSc1ccc(CN2CCCC(CNC(=O)c3ccc(F)cc3)C2)cc1` (stereo not drawn)?
RAM inhibit: 0

Results for O=C(CN1CCN(c2cccc(Cl)c2)CC1)Nc1ccc([N+](=O)[O-])cc1C(=O)Nc1ccccc1F ?
RAM inhibit: 2; Yeast growth inh: -32; sdo1 growth: 14*; Yeast lifespan up: 1; SDO1 rescue DR: 0.033

How did O=C(COC(=O)c1cc(-c2cccs2)nc2ccccc12)NCc1ccco1 do in these assays?
RAM inhibit: 8; Yeast growth inh: -97; sdo1 growth: -0.42; Yeast lifespan up: -13

How did NC(=O)c1ccc(-n2c(CCC(=O)O)ccc2-c2cccs2)cc1 do in these assays?
RAM inhibit: 1

What do the screens show for `O=C(CSCC(=O)Nc1ccc2ccccc2c1)NCc1ccccc1`?
RAM inhibit: 4; Yeast growth inh: -35; sdo1 growth: -0.6; Yeast lifespan up: -19

What do the screens show for `CC(C)c1ccc(/C=N/NC(=O)c2c(Cl)cnn2C)cc1`?
RAM inhibit: 2; Yeast growth inh: -13; sdo1 growth: 5.1*; Yeast lifespan up: -6; SDO1 rescue DR: 0.091*

Results for CSCCC(NC(=O)c1ccccc1)C(=O)OCC(=O)Nc1ccc(C)c(Cl)c1 (stereo not drawn) ?
RAM inhibit: 6; Yeast growth inh: -37; sdo1 growth: -0.49; Yeast lifespan up: -7

What do the screens show for `CCOCCCn1c(=S)[nH]c2cc(C(=O)NCCCN(CC)CC)ccc2c1=O`?
RAM inhibit: 1

Results for CN(c1ccc(C(=O)NCCSCc2ccccc2)cc1)S(=O)(=O)c1ccccc1 ?
RAM inhibit: 7; Yeast growth inh: -16; sdo1 growth: -0.73; Yeast lifespan up: -1

What do the screens show for `COCc1ccc(O)c2ncccc12`?
RAM inhibit: 2; Yeast growth inh: -61; sdo1 growth: 0.53; Yeast lifespan up: -3

How did N#Cc1nc(-c2cccc3ccccc23)oc1NCCN1CCCCC1 do in these assays?
RAM inhibit: -1; Yeast growth inh: -11; sdo1 growth: 11*; Yeast lifespan up: -11; SDO1 rescue DR: 0.097*

How did CC(C)c1onc(C(=O)NC(C)c2ccccc2)c1[N+](=O)[O-] (stereo not drawn) do in these assays?
RAM inhibit: 0

How did CCc1c(C)sc(NC(=O)c2cccs2)c1C(=O)OC(C)C do in these assays?
RAM inhibit: 5; Yeast growth inh: -7; sdo1 growth: -1.5; Yeast lifespan up: -2

What do the screens show for `CC(C(=O)NC1CCCC1)N(C(=O)c1snc(C(N)=O)c1N)c1ccc2c(c1)OCCO2` (stereo not drawn)?
RAM inhibit: 3; Yeast growth inh: -63; sdo1 growth: 14*; Yeast lifespan up: -1; SDO1 rescue DR: 0.08*

What do the screens show for `CC(=O)Nc1ccc(NC(=O)c2ccc(C)c(S(=O)(=O)Nc3cccc(C)c3)c2)cc1`?
RAM inhibit: 8

What do the screens show for `CCCN1C(=O)COc2ccc(-c3n[nH]c(=O)c4ccccc34)cc21`?
RAM inhibit: 4

How did COc1cc(CNn2c(C)n[nH]c2=S)cc(Br)c1OCc1ccc(F)cc1 do in these assays?
RAM inhibit: 4; Yeast growth inh: -30; sdo1 growth: -1.1; Yeast lifespan up: 0
